Measurements taken from the RNAGym collection of RNA variant scans (doi:10.1126/science.aae0568).
This sample holds only a part of the variants without activity.

B1: tRNA (parent)
chain: GUUCCGUUGGCGUAAUGGUAACGCGUCUCCCUCCUAAGGAGAAGACUGCGGGUUCGAGUCCCGUACGGAACG

Variants of: B1
Assay: yeast fitness relative to wild type (ratio to wild type); higher = fitter; tRNA-Arg(CCU), competitive growth, 37 C, YPD
How it was run: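 Gene amplicons from the start population and from each of six end populations were read by 100-nucleotide paired-end sequencing. Those end populations came from pooled Saccharomyces cerevisiae strains carrying tRNA-Arg(CCU) gene variants at the native locus, competed in YPD at 37°C for 24 hours. Fitness relative to wild type was worked out from changes in genotype frequencies. Genotypes needed ≥ 100 starting reads, and estimates < 0.5 were set to 0.5.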

C4A A14U A43C A65U and C4A C11G C31A A42G C66A cannot be ordered by yeast fitness: no more than 0.5 for the first, no more than 0.5 for the second.

Going from C4A C11G G18C C27G to U3G C49U G58A G63A, the yeast fitness rises from no more than 0.5 to 0.584.

First: U3G C24G C49U G58A G63A
Second: C4A A37C A42C
The yeast fitness of the first is lower: no more than 0.5 for the first, 0.506 for the second.

Compared with C4A A14C C27A, C4A A57G A70U is higher in yeast fitness: no more than 0.5 for the first, 0.587 for the second.

Compared with C4A A57G A70C, C4A A15C A20C is lower in yeast fitness: 0.617 for the first, no more than 0.5 for the second.

Compared with C4A A40G, U3G C30A C31G is lower in yeast fitness: 0.828 for the first, 0.669 for the second.

Compared with U3G G25A, C4A C11G U19G U53C is lower in yeast fitness: 0.768 for the first, 0.698 for the second.

Going from C4A A21U A43G C62A to C4A A43C G58A, the yeast fitness rises from no more than 0.5 to 0.588.

C4A A15G G56C C60A and C4A C11A C61U cannot be ordered by yeast fitness: no more than 0.5 for the first, no more than 0.5 for the second.

First: C4A A20C C27U C49G
Second: C4A C5U U19A
The yeast fitness of the first is lower: no more than 0.5 for the first, 0.532 for the second.

Compared with C4A A14G C24U U32G A43G, U3G G67C is higher in yeast fitness: no more than 0.5 for the first, 0.825 for the second.

C4A C11A U13C U28G A43G and C4A A21U C27A G41C cannot be ordered by yeast fitness: no more than 0.5 for the first, no more than 0.5 for the second.

First: C4A C11G U19G G56C
Second: C4A A20G A42C C46G C49U A69C
The yeast fitness of the first is higher: 0.528 for the first, no more than 0.5 for the second.

Going from C4A A43C to C4A A43G, the yeast fitness falls from 0.89 to 0.785.

Going from C4A C11A to U3G G68U, the yeast fitness rises from 0.6 to 0.808.

First: U3G U13C A14U C29A A69C
Second: U3G G6A A36U G48C G52C A57U C60G
The yeast fitness of the first is lower: 0.562 for the first, 0.569 for the second.

First: U3G G48A A69U
Second: U3G U8A G18C C29G A36C
The yeast fitness of the first is higher: 0.638 for the first, no more than 0.5 for the second.

Compared with U3G G25A C61U, U3G G17C C62U is lower in yeast fitness: 0.733 for the first, no more than 0.5 for the second.

C4A A65C G67U and U3G C27A A65U cannot be ordered by yeast fitness: no more than 0.5 for the first, no more than 0.5 for the second.

Going from C4A A21C C22U U35C G50C A70U to U3G G25A C27G G50C, the yeast fitness falls from 0.563 to 0.537.

U3G G23A A36U A43G C61A A70G and C4A A15G C31U C33U cannot be ordered by yeast fitness: no more than 0.5 for the first, no more than 0.5 for the second.

Compared with U3G C24G C49U C55G G58A, U3G U7C A40U is higher in yeast fitness: no more than 0.5 for the first, 0.502 for the second.

C4A C5G A42G and C4A A36G G51C A65U cannot be ordered by yeast fitness: no more than 0.5 for the first, no more than 0.5 for the second.

First: C4A A20G G44C A45G C55U
Second: C4A A14U A20C U28G G63A
The yeast fitness of the first is lower: no more than 0.5 for the first, 0.562 for the second.

U3G G10C C46U G48A and C4A A14G G23C A65G cannot be ordered by yeast fitness: no more than 0.5 for the first, no more than 0.5 for the second.

Going from C4A A20U A43U U53C U59A C66U to C4A C11A C29G A40G, the yeast fitness rises from no more than 0.5 to 0.574.

Compared with U3G U7A G9A U28C A40U, U3G U59A is higher in yeast fitness: no more than 0.5 for the first, 0.793 for the second.

C4A C11G C31A A42G and C4A A14C G38A U59G cannot be ordered by yeast fitness: no more than 0.5 for the first, no more than 0.5 for the second.

Going from U3G C49U G58A to C4A A15C U35G, the yeast fitness falls from 0.901 to no more than 0.5.

Going from U3G G18A C60G to U3G G18A G41A A45U, the yeast fitness falls from 0.538 to no more than 0.5.

First: C4A A15G G56C
Second: C4A A15U G18C G56C
The yeast fitness of the first is higher: 0.583 for the first, no more than 0.5 for the second.

Compared with U3G G56A, U3G C55U C66U is lower in yeast fitness: 0.898 for the first, no more than 0.5 for the second.

First: C4A A36U A37C U47C A70U
Second: U3G C24U C31U G50U A69U
The yeast fitness of the first is lower: 0.55 for the first, 0.56 for the second.

Compared with U3G G50A C62U, C4A C5G A15G G23C C30U is lower in yeast fitness: 1.04 for the first, no more than 0.5 for the second.

U3G U8A C31A C55U and U3G U8C C33U U54C C66A cannot be ordered by yeast fitness: no more than 0.5 for the first, no more than 0.5 for the second.

Going from U3G G41A to C4A A21C C22U G50C, the yeast fitness falls from 0.748 to 0.617.

Compared with C4A A20G C24A G52C U54A, U3G G17C C61A is higher in yeast fitness: no more than 0.5 for the first, 0.61 for the second.

First: U3G G12A C27A C29G U53A C60A A69C
Second: C4A A65U A69U
The yeast fitness of the first is lower: no more than 0.5 for the first, 0.774 for the second.

Compared with C4A A21U U47G, C4A C5G U8A C30A C62A is lower in yeast fitness: 0.535 for the first, no more than 0.5 for the second.

Compared with U3G G18C G44A, C4A A14U C34U is higher in yeast fitness: no more than 0.5 for the first, 0.763 for the second.

First: C4A A15G A40G U64A
Second: C4A A15U G48A
The yeast fitness of the first is lower: no more than 0.5 for the first, 0.559 for the second.

Compared with C4A C5A C30A C31U C33A A40U C60G, U3G C22U A57G C60A A65U is higher in yeast fitness: no more than 0.5 for the first, 0.63 for the second.

First: C4A A37C A70U
Second: C4A A14U A20C U28G
The yeast fitness of the first is lower: no more than 0.5 for the first, 0.588 for the second.

Going from U3G C60U to U3G C60G, the yeast fitness falls from 0.66 to 0.577.

U3G C22U C27U G56A and U3G G6A A14G C55G A65G cannot be ordered by yeast fitness: no more than 0.5 for the first, no more than 0.5 for the second.

C4A C5A C34A A43G and U3G C31U C49U G50A cannot be ordered by yeast fitness: no more than 0.5 for the first, no more than 0.5 for the second.

Compared with U3G U8A C24A A70G, U3G U8A U26G G38C A40C U53C is higher in yeast fitness: no more than 0.5 for the first, 0.566 for the second.

Going from U3G C66U A70U to C4A A15G C33U, the yeast fitness rises from 0.534 to 0.753.

C4A A14U C34U U54C and C4A A20C A42C U54C cannot be ordered by yeast fitness: no more than 0.5 for the first, no more than 0.5 for the second.

C4A C5U G52C C61G and U3G U35A A70G cannot be ordered by yeast fitness: no more than 0.5 for the first, no more than 0.5 for the second.

Compared with U3G U26A C29A C34A G38A A65U, U3G C27U is higher in yeast fitness: no more than 0.5 for the first, 0.798 for the second.

Going from C4A A37G G63C to U3G C29A C46U C61G, the yeast fitness falls from 0.552 to no more than 0.5.

U3G C22A C24U U35G A45U G56A and U3G U26A A65G cannot be ordered by yeast fitness: no more than 0.5 for the first, no more than 0.5 for the second.

Compared with U3G C30U G48C G68C, C4A A14G C30G A45G G52A G63A is lower in yeast fitness: 0.526 for the first, no more than 0.5 for the second.

C4A A14U A20C U28G C62A and C4A A57C C66U cannot be ordered by yeast fitness: no more than 0.5 for the first, no more than 0.5 for the second.

U3G C31U C49U A70C and U3G C24A A40C cannot be ordered by yeast fitness: no more than 0.5 for the first, no more than 0.5 for the second.

C4A A45U G51A and U3G U8C C62A cannot be ordered by yeast fitness: no more than 0.5 for the first, no more than 0.5 for the second.

First: U3G U16G
Second: C4A A40U A43G A65U
The yeast fitness of the first is higher: 1.02 for the first, no more than 0.5 for the second.

C4A A20G C24G C31G and C4A A45U U47A cannot be ordered by yeast fitness: no more than 0.5 for the first, no more than 0.5 for the second.

Going from C4A C5A C22A U28G C33G A57G G67C to C4A A14U C29U, the yeast fitness rises from no more than 0.5 to 0.657.

C4A C5G C46G and U3G C11U C22A cannot be ordered by yeast fitness: no more than 0.5 for the first, no more than 0.5 for the second.

U3G C27U U35G A42U and C4A A14U A20C U28G A70C cannot be ordered by yeast fitness: no more than 0.5 for the first, no more than 0.5 for the second.

Compared with C4A A21U C46A, C4A C5G A20C A40U C61G is lower in yeast fitness: 0.58 for the first, no more than 0.5 for the second.

Going from C4A A14G C30G A45G G52A to U3G U26A U28G A45C U54C G67A A69U, the yeast fitness falls from 0.609 to no more than 0.5.

U3G C46G G52C and C4A C5G C60U C62U cannot be ordered by yeast fitness: no more than 0.5 for the first, no more than 0.5 for the second.

C4A A36U G50A C61U and C4A C11A A57G cannot be ordered by yeast fitness: no more than 0.5 for the first, no more than 0.5 for the second.

Compared with C4A A42G A45C, C4A A36G A40G C66U is higher in yeast fitness: no more than 0.5 for the first, 0.624 for the second.

First: C4A C5U A36G A42C
Second: C4A A14C
The yeast fitness of the first is lower: no more than 0.5 for the first, 0.591 for the second.

Going from C4A A15U U19A C27A C29U C33U A70U to C4A A21C C22U G50C A70U, the yeast fitness rises from no more than 0.5 to 0.73.

First: U3G G18A A69U
Second: U3G U13C C22A
The yeast fitness of the first is lower: no more than 0.5 for the first, 0.656 for the second.

C4A C5U U8C U47C U64A and U3G G9C A20G C29A G67U cannot be ordered by yeast fitness: no more than 0.5 for the first, no more than 0.5 for the second.

U3G U7G C22U C60G and C4A A15G U32C U35C G67C A69U cannot be ordered by yeast fitness: no more than 0.5 for the first, no more than 0.5 for the second.

First: U3G G12C A70C
Second: C4A C5U U19A C55U
The yeast fitness of the first is higher: 0.545 for the first, 0.539 for the second.

C4A A40U A42G C55G and C4A A20G C60A A70C cannot be ordered by yeast fitness: no more than 0.5 for the first, no more than 0.5 for the second.

First: U3G G48U
Second: U3G G48A
The yeast fitness of the first is higher: 0.937 for the first, 0.856 for the second.

First: C4A A40U G52C C60G A69C
Second: U3G U8C A15U C49A
The yeast fitness of the first is lower: 0.55 for the first, 0.597 for the second.

First: U3G U53C A57G C66U A69U
Second: C4A A14U A20C U28G C66U
The yeast fitness of the first is lower: no more than 0.5 for the first, 0.557 for the second.

Going from U3G G9C C33G G63A to U3G U13A, the yeast fitness rises from 0.606 to 1.1.

Going from U3G C46U C49U to U3G G17C C29U A37G C61U A70C, the yeast fitness falls from 0.698 to 0.512.

Compared with U3G C49G C60G C62G G63A, U3G U28A is higher in yeast fitness: no more than 0.5 for the first, 0.605 for the second.

Going from U3G U28C to U3G U19G, the yeast fitness falls from 0.888 to 0.641.

Compared with U3G U19C, C4A C5U A20G U28A A37U C61U A69U is lower in yeast fitness: 0.841 for the first, no more than 0.5 for the second.

Going from C4A A21G A65U to C4A C5G, the yeast fitness falls from 0.668 to 0.571.

For U3G C33A G52A, the yeast fitness was 0.651.
